SIAE inh – blocks human sialic acid acetylesterase | actives 0.69% (n = 370,000) | inhibition, % at 9.66 µM | AID 1053197 | SIAE FP-Rh probe binding, fluorescence polarization;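 active = inhibition above a cutoff: mean of compounds within the control limits plus 3 SD of those, cut at about 17% in these data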;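 also: 0% = plate median of compound wells and 100% = probe without SIAE protein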
Target sequence (Q9HAT2 whole entry, looked up): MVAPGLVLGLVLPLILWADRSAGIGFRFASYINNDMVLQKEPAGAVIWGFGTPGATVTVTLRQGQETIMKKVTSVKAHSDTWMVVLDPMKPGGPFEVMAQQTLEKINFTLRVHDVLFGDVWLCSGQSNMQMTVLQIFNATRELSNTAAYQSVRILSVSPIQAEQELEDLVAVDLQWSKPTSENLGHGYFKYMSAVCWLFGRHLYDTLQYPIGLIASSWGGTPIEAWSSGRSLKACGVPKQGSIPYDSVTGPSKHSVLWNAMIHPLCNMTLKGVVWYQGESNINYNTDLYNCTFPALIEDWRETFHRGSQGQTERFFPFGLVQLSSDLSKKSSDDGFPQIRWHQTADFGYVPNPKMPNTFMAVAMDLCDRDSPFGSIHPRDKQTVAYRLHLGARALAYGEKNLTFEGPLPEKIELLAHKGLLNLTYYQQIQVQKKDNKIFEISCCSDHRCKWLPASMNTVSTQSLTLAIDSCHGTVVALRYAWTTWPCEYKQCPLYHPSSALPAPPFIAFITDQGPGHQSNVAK
TDP2 inh – TDP2 (human) inhibition, absorbance primary screen. O95551. recombinant TDP2, T5PNP hydrolysis, p-nitrophenol absorbance 415 nm. inhibition, % at 12.8 µM. actives 0.34% (n = 370,000). AID 720702;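 active = inhibition above the mean of all tested compounds plus 3 SD, set per campaign, cut at about 25% in these data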;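 also: 0% = DMSO with enzyme and 100% = buffer with substrate but no TDP2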
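Assay system: recombinant human TDP2 / Reagent: T5PNP substrate at 5 mM, a TopII-DNA adduct mimic / Measured by: epi absorbance from released p-nitrophenol / Evaluation: % inhibition relative to enzyme-containing and enzyme-free wells / Control set: enzyme-free and DMSO wells / Replicates: each compound tested once, singlicate / Schedule: enzyme reaction with compound for 2 h at 37 °C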
LEDGF integ inh – blocks HIV-1 LEDGF/p75-dependent DNA integration | actives 0.64% (n = 370,000) | inhibition, % at 3.7 µM | AID 743269 | TR-FRET IN-LEDGF/p75 DNA integration, Eu/Cy5;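 active = inhibition above the screen-wide mean plus 3 SD, cut at about 13% in these data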;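 also: signal is the Cy5 over europium emission ratio at 671 and 618 nm; 0% = plate median of compound wells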
UHRF1 binding – human UHRF1 methylated DNA binding inhibitors; Q96T88; UHRF1 binding to methylated oligo, TR-FRET; inhibition, % at 4.4 µM; actives 0.75% (n = 370,000); AID 687016; in the data active = inhibition above about 21%;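 also: UHRF1 SRA domain binding a hemimethylated CpG hairpin DNA probe; 0% = median of test compound wells and 100% = reference inhibitor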
MBD2 inh – MBD2-methylated oligo binding inhibition; Q9UBB5; TR-FRET, MBD2 binding to methylated oligonucleotide; inhibition, % at 4.4 µM; actives 0.31% (n = 370,000); AID 686964; in the data active = inhibition above about 13%
PRMT1 FP inh – PRMT1 (human) inhibition, primary screen; inhibition, % at 2.79 µM; Q99873; recombinant PRMT1, activity-based probe fluorescence polarization; actives 1.3% (n = 370,000);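 active = inhibition above about 21% made by adding two undisclosed values, limit read from the data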
TDP2 inh conf – human TDP2 inhibition, confirmation. inhibition, % at 12.8 µM. shares compounds with TDP2 inh. AID 743263. actives 22% (n = 1,100). recombinant human TDP2, absorbance read-out; in the data active = inhibition above about 25%;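 also: 0% = vehicle with enzyme and 100% = no enzyme buffer only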
Numbers without * were called inactive; nt = not tested or not shown. This is a sample that favours compounds with a hit; in the whole collection about 3.3% have one here.

SMILES	SIAE inh	TDP2 inh	LEDGF integ inh	UHRF1 binding	MBD2 inh	PRMT1 FP inh	TDP2 inh conf
Cc1[nH]c(=O)c(C#N)c2c1CCCC2	-3.0	-2.8	0.0	-1.2	2.2	-1.3	nt
Cc1nc(Sc2nnnn2C)c2c3c(sc2n1)CCC3	-2.1	-3.2	0.9	-0.5	-2.9	-1.7	nt
Cc1ccc(CNC(=O)C2CC3Cn4c(nc5cc(C)c(C)cc54)C3N2C)o1 (stereo not drawn)	3.9	-5.8	3.7	3.0	2.0	6.9	nt
CCc1cccc(NC(=O)c2sc3nc4n(c(=O)c3c2C)CCC4)c1	7.2	54.7*	-1.8	0.3	1.9	0.8	8.7
Cc1ccc(NC(=O)C2CCN(C(=O)[C@@H]3Cc4ccccc4CN3)CC2)c(C)c1	8.0	25.4*	0.9	8.6	4.8	-0.8	1.6
Cc1ccc(C(c2c(C)[nH][nH]c2=O)c2c(C)[nH][nH]c2=O)cc1	4.1	33.4*	2.8	-9.2	-9.6	-1.6	-2.4
COc1cccc(C(=O)N[C@H](C(=O)N2CCC[C@H]2C(=O)NCCc2ccccc2Cl)c2ccccc2)c1	1.8	9.2	-0.6	-0.8	0.3	-2.0	nt
Cc1[nH][nH]c(=O)c1C(c1ccc([N+](=O)[O-])cc1)c1c(C)[nH][nH]c1=O	3.1	30.6*	2.8	9.0	-4.0	0.9	12.0
O=C(NCc1ccccc1)OCCN1C(=O)CCC12CCC(c1ccccc1)CC2 (stereo not drawn)	0.0	6.8	-2.4	-1.3	-4.0	-7.1	nt
Cc1nc2scc(C)n2c(=O)c1S(=O)(=O)NCc1ccc(F)cc1	-0.5	24.9*	0.7	-3.0	2.8	-0.9	-10.3
CCOc1ccc2noc3c2c1C(=O)c1ccccc1-3	17.2*	38.6*	12.2	-3.8	-10.7	150.1*	33.7*
COC(=O)C[C@H]1CC[C@H]2[C@H](COc3ccc(NC(=O)Cc4cccs4)cc3C(=O)N2C)O1	1.7	-0.8	8.0	-0.6	-1.9	-1.9	nt
CNS(=O)(=O)/C=C/c1ccccc1CCNC(=O)OC(C)(C)C	-4.5	-10.5	5.3	-0.5	-2.3	-3.7	nt
CC(COc1cc(F)cc(C#N)c1)CN1CCC(C(O)(c2ccccc2)c2ccccc2)CC1 (stereo not drawn)	-3.4	-12.4	5.0	-1.3	3.1	-8.0	nt
NC(=O)c1c(N)[nH]c(C(=O)c2ccccc2)c1-c1ccccn1	3.3	-5.6	0.4	-1.2	-1.3	3.2	nt
O=C(Nc1ccc(F)cc1)N[C@@H]1C[C@@H]2O[C@H](CO)CC[C@@H]2O[C@@H]1CCc1ccc(C2=CCCC2)cc1	-8.1	-3.7	7.0	2.8	3.2	1.9	nt
COc1ccc(CCNC(C(=O)Nc2cc(C)cc(C)c2)c2ccccc2)cc1 (stereo not drawn)	-7.9	-16.9	-5.0	2.5	7.8	8.6	nt
O=C(N/C(=C/c1ccco1)C(=O)N1CCCCCC1)c1ccccc1	13.2	9.7	2.9	-4.4	1.3	4.9	nt
O=C(OCC#CCSc1nnc(-c2cccc3ccccc23)o1)c1ccc(OC(F)(F)F)cc1	-0.7	6.7	-2.1	0.8	2.9	0.4	nt
Cc1nc2ccc(C(=O)OCc3nnc(-c4ccccc4)o3)cc2nc1C	2.8	24.6*	0.0	-1.9	-6.5	-2.8	9.1
CCN1CCN(CC#CCOc2ccccc2OC)CC1	10.1	29.0*	-3.2	-1.6	1.5	-0.9	8.4
c1ccc(OCCN2CCOCC2)cc1	2.1	31.3*	-2.1	3.9	-0.2	0.5	7.2
O=C(O)COCC(=O)Nc1cc(C(F)(F)F)cc(C(F)(F)F)c1	6.8	26.0*	0.2	3.1	-3.0	-2.9	0.2
CCc1noc(C)c1C(=O)Nc1cccc(S(=O)(=O)N2CCCCCC2)c1	-3.0	20.1	-0.7	0.1	2.0	0.8	nt
OCCNc1ncnc2c1sc1nc(N3CCOCC3)c3c(c12)CCC3	-8.9	27.2*	0.4	0.7	2.4	-2.4	-4.2
SMILES	SIAE inh	TDP2 inh	LEDGF integ inh	UHRF1 binding	MBD2 inh	PRMT1 FP inh	TDP2 inh conf
COc1ccc(OC)c(C(c2c(C)[nH][nH]c2=O)c2c(C)[nH][nH]c2=O)c1	3.1	49.5*	0.4	-5.7	-6.0	-2.4	7.5
O=C(Nc1ccc(S(=O)(=O)Nc2ncccn2)cc1)c1ccccc1Br	-11.9	26.2*	0.9	1.8	1.8	2.8	-7.7
CCOC(=O)c1sc(NC(=O)CNCc2ccccn2)c(C(=O)OCC)c1C	-5.7	25.7*	-0.5	3.6	3.2	0.7	0.0
Cc1cc(C)c(S(=O)(=O)N2CCN(C(=O)c3ccc4c(c3)OCO4)CC2)c(C)c1	4.6	28.7*	1.8	-0.6	2.3	-1.2	-4.7
Cc1ccc(CN2CCN(c3ccccc3)CC2)o1	6.6	25.5*	0.2	-0.8	-5.6	0.7	-1.6
CC(C)[C@H]1/C(=C/C2CC2)N2C(=O)C[C@H](c3cccc(C(F)(F)F)c3)N=C2N1Cc1ccc2c(c1)OCO2	5.7	0.0	0.9	-0.6	-6.8	-4.6	nt
CN(Cc1ccccc1)C(=O)c1csc([C@@H]2O[C@H](CO)[C@@H](O)[C@H]2O)n1	-0.6	-7.2	-1.6	4.0	0.4	3.0	nt
CC(=NN1CCN(Cc2ccccc2Cl)CC1)c1ccc(O)cc1	-5.1	-8.6	3.5	1.8	2.5	-7.3	nt
COc1cc(/C=C2\C(=O)N(c3ccccc3)N=C2C)ccc1Oc1ccc([N+](=O)[O-])cc1[N+](=O)[O-]	7.2	64.7*	5.7	18.2	0.3	0.3	16.0
CC(Sc1nc2cc([N+](=O)[O-])ccc2n1-c1ccc(F)cc1)C(=O)NCc1ccc2c(c1)OCO2 (stereo not drawn)	6.7	-2.8	-4.2	-1.3	0.9	9.8	nt
C#CCOc1ccc(/C=C2/C(=O)N(c3cccc(C(=O)O)c3)N=C2C)cc1OC	1.4	71.4*	-0.8	7.3	-2.9	6.1	18.1
O=C(NCc1nnc(SCC(=O)N2CCCC2)o1)c1ccco1	-2.8	3.1	1.7	3.0	7.8	3.3	nt
CN(C)CCNc1ccc2nnn3c4ccc(O)cc4c(=O)c1c23	4.0	2.2	-2.2	8.5	7.0	5.6	nt
CCC1CCCCN1C(=O)CNCC1CCCO1 (stereo not drawn)	-1.5	32.9*	-1.1	-1.1	-2.5	-2.6	7.1
CN1C[C@]2(C=C3CCCCC3n3c(=O)n(-c4ccccc4)c(=O)n32)N(C(=O)OCc2ccccc2)C1=NC(=O)c1ccccc1 (stereo partly drawn)	2.4	3.9	4.5	0.8	-5.8	3.2	nt
CC(C)CC(=O)N1CCc2cc(S(=O)(=O)N(C)Cc3ccco3)ccc21	3.4	-2.3	-0.6	16.2	10.4	6.5	nt
COc1ccc2nc(SCC(=O)NCc3ccccc3)[nH]c2c1	3.4	59.6*	0.4	8.3	4.0	1.8	-2.0
Nc1cc2c(cc1[N+](=O)[O-])-c1ccccc1C2=NO	-14.9	8.6	-3.9	1.1	-1.0	0.7	nt
CC(C)[C@H](NC(=O)[C@H](Cc1ccccc1)NC(=O)OC(C)(C)C)C(=O)N1CCC2CCN(S(=O)(=O)c3ccccc3)CC21 (stereo partly drawn)	-3.0	-3.1	-1.8	0.1	-0.2	-1.3	nt

Screening data deposited in PubChem by The Scripps Research Institute Molecular Screening Center.
